ChEMBL document CHEMBL4316629, “Discovery of 1,3-diphenyl-1H-pyrazole derivatives containing rhodanine-3-alkanoic acid groups as potential PTP1B inhibitors” (Bioorg Med Chem Lett, 2019)
Activity calls are given as the source filed them. The calls are words filed in the database; no cut-off is given here.

How the values were obtained:
[1] = molecular target: T1, Tyrosine-protein phosphatase non-receptor type 1 (Homo sapiens, UniProt P18031); assay: Inhibition of PTP1B (unknown origin) using pNPP as substrate
T1 sequence (P18031 whole entry): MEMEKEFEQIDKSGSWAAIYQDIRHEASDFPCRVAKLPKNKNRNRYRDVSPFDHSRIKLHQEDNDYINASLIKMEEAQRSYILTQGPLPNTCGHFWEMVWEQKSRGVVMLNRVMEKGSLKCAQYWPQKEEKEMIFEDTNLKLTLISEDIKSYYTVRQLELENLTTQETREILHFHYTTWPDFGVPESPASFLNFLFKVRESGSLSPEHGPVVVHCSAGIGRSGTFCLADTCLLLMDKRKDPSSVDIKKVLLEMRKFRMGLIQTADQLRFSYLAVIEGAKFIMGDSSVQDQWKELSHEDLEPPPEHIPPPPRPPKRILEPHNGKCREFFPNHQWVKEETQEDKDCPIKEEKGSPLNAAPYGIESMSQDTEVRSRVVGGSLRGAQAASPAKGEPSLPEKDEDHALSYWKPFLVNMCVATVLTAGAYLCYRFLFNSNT

[2] = species: Homo sapiens; assay: Selectivity index, ratio of IC50 for inhibition of TCPTP (unknown origin) using pNPP as substrate to IC50 for inhibition of PTP1B (unknown origin) using pNPP as substrate
Outline: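 Both TCPTP and PTP1B IC50 values were measured by the same pNPP hydrolysis assay, derived by regression from triplicate dose-response data. The index is the TCPTP IC50 divided by the PTP1B IC50.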

[3] = molecular target: T2, Tyrosine-protein phosphatase non-receptor type 2 (Homo sapiens, UniProt P17706); assay: Inhibition of TCPTP (unknown origin) using pNPP as substrate
T2 sequence (P17706 whole entry): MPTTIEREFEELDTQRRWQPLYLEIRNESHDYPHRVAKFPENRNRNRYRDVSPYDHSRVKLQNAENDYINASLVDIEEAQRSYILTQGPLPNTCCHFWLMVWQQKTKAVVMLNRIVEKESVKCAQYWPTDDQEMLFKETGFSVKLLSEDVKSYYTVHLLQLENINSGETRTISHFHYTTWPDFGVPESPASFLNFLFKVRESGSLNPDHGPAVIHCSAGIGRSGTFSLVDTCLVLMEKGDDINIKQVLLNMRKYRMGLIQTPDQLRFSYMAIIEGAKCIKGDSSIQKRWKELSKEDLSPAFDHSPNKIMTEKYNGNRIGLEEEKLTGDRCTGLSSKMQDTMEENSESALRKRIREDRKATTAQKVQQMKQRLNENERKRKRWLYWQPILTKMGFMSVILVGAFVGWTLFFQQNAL

[4] = molecular target: T3, M-phase inducer phosphatase 2 (Homo sapiens, UniProt P30305); assay: Inhibition of CDC25B (unknown origin) using pNPP as substrate
T3 sequence (P30305 whole entry): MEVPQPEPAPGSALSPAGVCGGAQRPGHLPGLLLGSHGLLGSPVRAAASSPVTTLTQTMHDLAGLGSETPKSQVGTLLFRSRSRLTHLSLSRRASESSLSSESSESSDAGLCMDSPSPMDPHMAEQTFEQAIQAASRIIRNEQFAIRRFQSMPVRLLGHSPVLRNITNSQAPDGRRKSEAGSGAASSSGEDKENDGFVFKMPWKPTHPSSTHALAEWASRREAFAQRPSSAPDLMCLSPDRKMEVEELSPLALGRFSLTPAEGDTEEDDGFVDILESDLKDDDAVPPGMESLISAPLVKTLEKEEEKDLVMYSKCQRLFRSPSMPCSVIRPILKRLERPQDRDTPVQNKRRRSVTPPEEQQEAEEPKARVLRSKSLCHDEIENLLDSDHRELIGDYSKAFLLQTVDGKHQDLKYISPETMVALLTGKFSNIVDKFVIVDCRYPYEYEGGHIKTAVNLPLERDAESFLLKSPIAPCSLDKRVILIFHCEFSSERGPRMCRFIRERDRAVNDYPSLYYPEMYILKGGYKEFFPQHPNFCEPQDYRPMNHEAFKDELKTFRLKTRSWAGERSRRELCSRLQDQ
Outline: (§1)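 Same pNPP-substrate phosphatase assay as for PTP1B, applied for selectivity. Compounds were first screened at 20 μg/mL, then tested over a dose range. IC50 was obtained by regression analysis and reported as mean ± SD of three replications. Oleanolic acid served as the positive control.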

[5] = molecular target: Receptor-type tyrosine-protein phosphatase F (Homo sapiens) (UniProt P10586); assay: Inhibition of LAR (unknown origin) at 20 ug/ml using pNPP as substrate
Sequence of Receptor-type tyrosine-protein phosphatase F (Homo sapiens) (P10586 whole entry): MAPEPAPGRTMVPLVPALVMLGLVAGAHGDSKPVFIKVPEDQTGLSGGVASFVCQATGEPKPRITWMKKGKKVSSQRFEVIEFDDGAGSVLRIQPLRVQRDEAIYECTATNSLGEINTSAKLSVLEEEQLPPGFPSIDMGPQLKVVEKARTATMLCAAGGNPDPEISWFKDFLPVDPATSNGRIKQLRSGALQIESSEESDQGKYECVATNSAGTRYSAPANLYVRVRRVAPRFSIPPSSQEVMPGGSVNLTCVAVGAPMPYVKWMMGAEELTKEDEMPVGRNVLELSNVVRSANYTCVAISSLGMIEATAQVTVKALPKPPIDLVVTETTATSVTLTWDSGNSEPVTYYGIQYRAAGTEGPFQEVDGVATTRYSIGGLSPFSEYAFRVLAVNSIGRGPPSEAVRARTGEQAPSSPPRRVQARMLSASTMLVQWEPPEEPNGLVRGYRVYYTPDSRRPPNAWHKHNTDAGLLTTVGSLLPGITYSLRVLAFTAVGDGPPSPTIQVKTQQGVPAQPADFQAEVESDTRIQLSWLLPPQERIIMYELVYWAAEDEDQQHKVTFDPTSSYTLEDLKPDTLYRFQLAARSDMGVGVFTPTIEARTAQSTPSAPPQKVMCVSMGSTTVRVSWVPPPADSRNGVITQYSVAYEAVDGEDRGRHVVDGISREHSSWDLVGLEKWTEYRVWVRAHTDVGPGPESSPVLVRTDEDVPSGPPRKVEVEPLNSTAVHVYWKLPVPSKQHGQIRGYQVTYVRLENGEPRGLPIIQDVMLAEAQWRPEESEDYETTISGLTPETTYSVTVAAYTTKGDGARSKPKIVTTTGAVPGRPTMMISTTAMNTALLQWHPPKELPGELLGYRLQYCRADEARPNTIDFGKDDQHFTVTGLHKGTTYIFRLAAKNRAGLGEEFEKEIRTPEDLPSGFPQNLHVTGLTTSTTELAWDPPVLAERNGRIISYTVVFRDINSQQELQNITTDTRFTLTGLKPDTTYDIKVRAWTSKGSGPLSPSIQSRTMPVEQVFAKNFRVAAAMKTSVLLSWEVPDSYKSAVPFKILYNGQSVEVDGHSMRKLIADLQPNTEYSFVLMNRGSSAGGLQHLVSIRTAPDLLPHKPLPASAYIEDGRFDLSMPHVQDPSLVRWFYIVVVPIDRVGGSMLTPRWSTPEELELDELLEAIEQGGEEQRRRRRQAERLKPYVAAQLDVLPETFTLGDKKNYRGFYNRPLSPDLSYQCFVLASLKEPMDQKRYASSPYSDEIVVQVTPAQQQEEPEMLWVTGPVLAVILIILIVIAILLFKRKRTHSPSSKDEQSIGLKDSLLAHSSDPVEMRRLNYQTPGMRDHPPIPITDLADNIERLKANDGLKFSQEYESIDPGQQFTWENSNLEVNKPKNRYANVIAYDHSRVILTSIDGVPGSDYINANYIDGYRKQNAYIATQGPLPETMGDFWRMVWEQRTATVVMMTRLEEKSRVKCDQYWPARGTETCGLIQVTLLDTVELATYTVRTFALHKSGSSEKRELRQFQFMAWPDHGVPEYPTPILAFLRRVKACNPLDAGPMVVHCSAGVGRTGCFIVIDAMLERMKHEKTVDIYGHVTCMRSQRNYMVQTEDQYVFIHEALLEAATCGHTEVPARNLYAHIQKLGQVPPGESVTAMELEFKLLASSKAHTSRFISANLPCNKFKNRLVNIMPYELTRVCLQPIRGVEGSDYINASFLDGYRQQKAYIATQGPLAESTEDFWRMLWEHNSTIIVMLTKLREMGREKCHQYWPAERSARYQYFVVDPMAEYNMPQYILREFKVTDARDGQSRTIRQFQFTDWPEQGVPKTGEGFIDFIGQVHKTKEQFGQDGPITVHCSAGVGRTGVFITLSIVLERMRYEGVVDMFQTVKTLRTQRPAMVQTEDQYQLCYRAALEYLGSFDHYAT
Outline: (§2)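 Single-point screen at 20 µg/mL of compound against each phosphatase (LAR, SHP-1, SHP-2), with pNPP hydrolysis as the read-out.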

[6] = molecular target: T4, Tyrosine-protein phosphatase non-receptor type 6 (Homo sapiens, UniProt P29350); assay: Inhibition of SHP1 (unknown origin) at 20 ug/ml using pNPP as substrate; outline: as §2
T4 sequence (P29350 whole entry): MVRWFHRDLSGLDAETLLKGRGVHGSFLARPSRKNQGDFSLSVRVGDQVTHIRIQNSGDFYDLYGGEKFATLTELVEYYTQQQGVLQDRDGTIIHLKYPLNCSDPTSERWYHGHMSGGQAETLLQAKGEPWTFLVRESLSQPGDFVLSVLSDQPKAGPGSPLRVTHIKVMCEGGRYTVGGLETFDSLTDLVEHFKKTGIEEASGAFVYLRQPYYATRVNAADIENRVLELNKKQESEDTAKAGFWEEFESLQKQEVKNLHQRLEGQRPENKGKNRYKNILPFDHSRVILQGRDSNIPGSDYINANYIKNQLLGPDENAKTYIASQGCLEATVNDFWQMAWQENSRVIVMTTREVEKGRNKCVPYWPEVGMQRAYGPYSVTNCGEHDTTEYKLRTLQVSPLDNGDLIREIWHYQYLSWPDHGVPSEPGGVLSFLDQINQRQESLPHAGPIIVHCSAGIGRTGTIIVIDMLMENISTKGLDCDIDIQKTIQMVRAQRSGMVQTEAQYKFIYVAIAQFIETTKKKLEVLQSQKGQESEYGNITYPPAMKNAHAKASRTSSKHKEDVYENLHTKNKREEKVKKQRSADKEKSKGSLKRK

[7] = molecular target: T5, Tyrosine-protein phosphatase non-receptor type 11 (Homo sapiens) (UniProt Q06124); assay: Inhibition of SHP2 (unknown origin) at 20 ug/ml using pNPP as substrate; outline: as §2
T5 sequence (whole entry): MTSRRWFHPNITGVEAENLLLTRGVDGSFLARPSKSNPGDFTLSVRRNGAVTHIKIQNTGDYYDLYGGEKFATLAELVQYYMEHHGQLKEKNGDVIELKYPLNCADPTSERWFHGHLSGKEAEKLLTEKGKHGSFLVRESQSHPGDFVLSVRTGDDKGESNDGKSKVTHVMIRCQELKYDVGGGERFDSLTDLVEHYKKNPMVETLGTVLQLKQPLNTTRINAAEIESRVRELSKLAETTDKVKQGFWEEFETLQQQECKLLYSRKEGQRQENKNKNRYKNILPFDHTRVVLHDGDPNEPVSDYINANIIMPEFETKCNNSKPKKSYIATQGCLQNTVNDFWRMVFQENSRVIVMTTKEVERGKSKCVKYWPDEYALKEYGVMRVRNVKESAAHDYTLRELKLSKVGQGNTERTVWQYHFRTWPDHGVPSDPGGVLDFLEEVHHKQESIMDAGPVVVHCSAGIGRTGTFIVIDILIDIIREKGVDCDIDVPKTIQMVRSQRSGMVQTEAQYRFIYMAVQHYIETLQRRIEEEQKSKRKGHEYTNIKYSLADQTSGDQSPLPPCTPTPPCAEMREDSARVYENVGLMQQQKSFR

[8] = molecular target: T4, Tyrosine-protein phosphatase non-receptor type 6; assay: Inhibition of SHP1 (unknown origin) using pNPP as substrate; outline: as §1
[9] = molecular target: T6, Tyrosine-protein phosphatase non-receptor type 11 (Homo sapiens, UniProt Q06124); assay: Inhibition of SHP2 (unknown origin) using pNPP as substrate; outline: as §1
T6 sequence (Q06124 whole entry): T5 sequence (whole entry)

[10] = molecular target: T7, Tyrosine-protein phosphatase non-receptor type 1 (Homo sapiens) (UniProt P18031); assay: Potency index, ratio of IC50 for oleanolic acid to IC50 for test compound for inhibition of PTP1B (unknown origin) using pNPP as substrate
T7 sequence (whole entry): T1 sequence (P18031 whole entry)
Outline: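 Both IC50 values come from dose-response inhibition of PTP1B with pNPP as substrate, fitted by regression (mean ± SD, n = 3). The ratio divides the IC50 of the reference PTP1B inhibitor by that of the test compound.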

[11] = molecular target: T7, Tyrosine-protein phosphatase non-receptor type 1 (Homo sapiens); assay: Time dependent inhibition of PTP1B (unknown origin) using pNPP as substrate
[12] = molecular target: T1, Tyrosine-protein phosphatase non-receptor type 1; assay: Competitive type inhibition of PTP1B (unknown origin) using pNPP as substrate by Lineweaver-Burk plot analysis

Compound: O=C(O)[C@@H](Cc1ccccc1)N1C(=O)/C(=C/c2cn(-c3ccccc3)nc2-c2ccccc2Cl)SC1=S
- IC50 [1]: 4.89 µM

Compound: O=C(O)CN1C(=O)/C(=C/c2cn(-c3ccccc3)nc2-c2ccc(Br)cc2)SC1=S
- IC50 [1]: 14.2 µM

Compound: COc1ccc(-c2nn(-c3ccccc3)cc2/C=C2\SC(=S)N([C@H](Cc3ccccc3)C(=O)O)C2=O)cc1
- IC50 [1]: 7.09 µM

Compound: O=C(O)CN1C(=O)/C(=C/c2cn(-c3ccccc3)nc2-c2ccc([N+](=O)[O-])cc2)SC1=S
- IC50 [1]: 9.24 µM

Compound: O=C(O)CCN1C(=O)/C(=C/c2cn(-c3ccccc3)nc2-c2ccc(Cl)cc2)SC1=S
- IC50 [1]: 6.58 µM

Compound: Cc1ccc(-c2nn(-c3ccccc3)cc2/C=C2\SC(=S)N([C@H](Cc3ccccc3)C(=O)O)C2=O)cc1
- IC50 [1]: 2.05 µM

Compound: O=C(O)[C@@H](Cc1ccccc1)N1C(=O)/C(=C/c2cn(-c3ccccc3)nc2-c2ccccc2)SC1=S
- IC50 [1]: 6.37 µM

Compound: O=C(O)[C@@H](Cc1ccccc1)N1C(=O)/C(=C/c2cn(-c3ccccc3)nc2-c2ccc([N+](=O)[O-])cc2)SC1=S
- IC50 [1]: 3.57 µM

Compound: O=C(O)CN1C(=O)/C(=C/c2cn(-c3ccccc3)nc2-c2cccc(Cl)c2)SC1=S
- IC50 [1]: 13.2 µM

Compound: O=C(O)[C@@H](Cc1ccccc1)N1C(=O)/C(=C/c2cn(-c3ccccc3)nc2-c2cccc(Br)c2)SC1=S
- IC50 [1]: 2.76 µM

Compound: COc1cccc(-c2nn(-c3ccccc3)cc2/C=C2\SC(=S)N([C@H](Cc3ccccc3)C(=O)O)C2=O)c1
- IC50 [1]: 4.95 µM

Compound: O=C(O)CCCN1C(=O)/C(=C/c2cn(-c3ccccc3)nc2-c2ccc(Cl)cc2Cl)SC1=S
- IC50 [1]: 3.66 µM
- Ratio IC50 [2]: 2 to 9
- IC50 [3]: 9.18 µM
- IC50 [4]: 13.8 µM
- inhibition [5]: inactive
- inhibition [6]: inactive
- inhibition [7]: inactive

Compound: O=C(O)CN1C(=O)/C(=C/c2cn(-c3ccccc3)nc2-c2cccc(Br)c2)SC1=S
- IC50 [1]: 12.1 µM

Compound: O=C(O)[C@@H](Cc1ccccc1)N1C(=O)/C(=C/c2cn(-c3ccccc3)nc2-c2ccc(Br)cc2)SC1=S
- IC50 [1]: 4.42 µM

Compound: COc1ccccc1-c1nn(-c2ccccc2)cc1/C=C1\SC(=S)N(CC(=O)O)C1=O
- IC50 [1]: 24.6 µM

Compound: O=C(O)[C@@H](Cc1ccccc1)N1C(=O)/C(=C/c2cn(-c3ccccc3)nc2-c2ccc(Cl)cc2)SC1=S
- IC50 [1]: 2.1 µM

Compound: O=C(O)[C@@H](Cc1ccccc1)N1C(=O)/C(=C/c2cn(-c3ccccc3)nc2-c2ccc(Cl)cc2Cl)SC1=S
- IC50 [1]: 3.56 µM
- Ratio IC50 [2]: 2 to 9
- IC50 [3]: 12.7 µM
- IC50 [4]: 13.7 µM
- inhibition [5]: inactive
- IC50 [8]: 16.8 µM
- IC50 [9]: 16.7 µM

Compound: COc1ccccc1-c1nn(-c2ccccc2)cc1/C=C1\SC(=S)N([C@H](Cc2ccccc2)C(=O)O)C1=O
- IC50 [1]: 6.3 µM

Compound: O=C(O)CCCCN1C(=O)/C(=C/c2cn(-c3ccccc3)nc2-c2ccc(Cl)cc2Cl)SC1=S
- IC50 [1]: 0.67 µM
- Ratio IC50 [10]: 2.5
- Ratio IC50 [2]: 2 to 9
- TDI [11]: inactive
- Ki [12]: 0.31 µM
- IC50 [3]: 5.77 µM
- IC50 [4]: 28.1 µM
- inhibition [5]: inactive
- inhibition [6]: inactive
- inhibition [7]: inactive

Compound: O=C(O)CCCCN1C(=O)/C(=C/c2cn(-c3ccccc3)nc2-c2ccc(Cl)cc2)SC1=S
- IC50 [1]: 2.2 µM

Compound: O=C(O)CCCCCN1C(=O)/C(=C/c2cn(-c3ccccc3)nc2-c2ccc(Cl)cc2)SC1=S
- IC50 [1]: 1.85 µM

Compound: O=C(O)CN1C(=O)/C(=C/c2cn(-c3ccccc3)nc2-c2ccc3ccccc3c2)SC1=S
- IC50 [1]: 4.78 µM
- Ratio IC50 [2]: 2 to 9
- IC50 [3]: 7.91 µM
- IC50 [4]: 11.3 µM
- inhibition [5]: inactive
- IC50 [8]: 24.5 µM
- IC50 [9]: 20.9 µM

Compound: O=C(O)[C@@H](Cc1ccccc1)N1C(=O)/C(=C/c2cn(-c3ccccc3)nc2-c2ccc3ccccc3c2)SC1=S
- IC50 [1]: 1.81 µM
- Ratio IC50 [2]: 2 to 9
- TDI [11]: inactive
- Ki [12]: 0.7 µM
- IC50 [3]: 4.61 µM
- IC50 [4]: 6.12 µM
- inhibition [5]: inactive
- inhibition [6]: inactive
- inhibition [7]: inactive

Compound: O=C(O)CCCCCN1C(=O)/C(=C/c2cn(-c3ccccc3)nc2-c2ccc(Cl)cc2Cl)SC1=S
- IC50 [1]: 1.35 µM
- Ratio IC50 [2]: 2 to 9
- IC50 [3]: 5.63 µM
- IC50 [4]: 10.9 µM
- inhibition [5]: inactive
- inhibition [6]: inactive
- inhibition [7]: inactive

Compound: Cc1ccc(-c2nn(-c3ccccc3)cc2/C=C2\SC(=S)N(CC(=O)O)C2=O)cc1
- IC50 [1]: 14.7 µM

Compound: O=C(O)CCCN1C(=O)/C(=C/c2cn(-c3ccccc3)nc2-c2ccc(Cl)cc2)SC1=S
- IC50 [1]: 2.27 µM

Compound: O=C(O)CCN1C(=O)/C(=C/c2cn(-c3ccccc3)nc2-c2ccc(Cl)cc2Cl)SC1=S
- IC50 [1]: 7.93 µM
- Ratio IC50 [2]: 2 to 9
- IC50 [3]: 14 µM
- IC50 [4]: 17.1 µM
- inhibition [5]: inactive
- inhibition [6]: inactive
- inhibition [7]: inactive
